Most compounds without a hit are left out; they make up all but 1.9% or so of the library.
ABHD5-PLIN5 inh = ABHD5-PLIN5 protein interaction inhibition; Q00G26+Q8WTS1; Split G. princeps luciferase complementation, luminescence, 4 h; inhibition, % at 4 µM; actives 0.78% (n = 360,000);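 active = inhibition above the mean inhibition across every tested compound plus 3 SD, cut at about 22% in these data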;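 note: 0% = DMSO only wells and the 100% control is not disclosed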
TAG inh = triacylglycerol accumulation inhibition | AID 651582 | inhibition, % at 12.5 µM | H9c2 cells, Nile Red lipid (TAG) fluorescence; cells loaded with 200 µM oleic acid | actives 0.66% (n = 230,000);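 active = pattern-corrected inhibition of lipid staining of at least 50% with the nuclear-stain viability signal not falling by more than 50%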;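 note: 0% = DMSO wells and 100% = triacsin C control wells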
HIF activator = HIF pathway transcriptional activation | U2OS HRE-luciferase reporter, luminescence; normalized: DMSO 0%, desferrioxamine 100% | activation, % at 7.5 µM (by protocol) | actives 0.32% (n = 300,000);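 active = mean activation of at least 10% of the iron chelator positive control signal, with at least half of replicates also reaching 10%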
GAA850 FXN act = increases GAA850 frataxin promoter reporter activity; HEK293 lucGAA850 FXN promoter luciferase reporter, 24 h; percent of 10 µM SAHA response; activation, % at 6 µM; actives 0.56% (n = 360,000); AID 540364;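 active = activation above the average of all compounds screened plus 3 SD, cutoff fixed separately per campaign, cut at about 7.5% in these data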;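 note: 0% = DMSO wells and 100% = 10 µM SAHA wells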
Hsp70 activator = transcriptional activators of Hsp70; HeLa Hsp70 promoter luciferase reporter, luminescence; scaled: vehicle 0, proteasome-inhibitor control 100%; activation, % at 10 µM; actives 0.04% (n = 200,000); AID 1203;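 active = activation above the mean across all tested compounds plus 3 SD, cutoff set per campaign, cut at about 5.5% in these data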;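 note: 100% = MG132 at 30 µM as the positive control and 0% = DMSO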
Rad51 HR inh = blocks human Rad51 in homologous recombination; Q06609; hRad51 DNA strand exchange, fluorescence dequenching; inhibition, % at 10 µM; actives 0.085% (n = 200,000);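 active = inhibition above 40% at the single screening dose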;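 note: 0% = DMSO control wells and 100% = blanks with heterologous ssDNA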
Target sequence (Q06609 whole entry, looked up): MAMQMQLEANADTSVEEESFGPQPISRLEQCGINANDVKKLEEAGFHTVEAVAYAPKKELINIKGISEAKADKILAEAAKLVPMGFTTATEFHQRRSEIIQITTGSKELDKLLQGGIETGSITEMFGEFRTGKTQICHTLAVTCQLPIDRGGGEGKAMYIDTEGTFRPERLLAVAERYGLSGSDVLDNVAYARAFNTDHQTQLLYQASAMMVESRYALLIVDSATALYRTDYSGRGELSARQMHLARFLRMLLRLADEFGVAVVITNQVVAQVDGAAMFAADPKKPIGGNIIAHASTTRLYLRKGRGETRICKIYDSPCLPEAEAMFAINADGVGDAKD
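material = hRad51 filaments on single-stranded DNA | reagent = Donor/quencher-labelled 47-bp dsDNA substrate | compound = 10 µM final, single point | schedule = strand-exchange reaction 15 min at room temperature | measured by = fluorescein emission 520 nm, excitation 485 nm | read-out basis = % inhibition versus plate control and blank means | benchmarks = plate controls and plate blanks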
Starred values were filed as active, the others as inactive; . = not tested or not shown.

SMILES	ABHD5-PLIN5 inh	TAG inh	HIF activator	GAA850 FXN act	Hsp70 activator	Rad51 HR inh
CCCn1cc(CN2CCC(n3nccc3NC(=O)c3ccccc3)CC2)c(C)n1	-1	-4	-1	1	.	.
COCCn1c(SCC(=O)NCC(c2ccccc2)N(C)C)nc2sc3c(c2c1=O)CCC3 (stereo unspecified)	-5	10	.	4	.	.
CCN1CCN(C(=O)/C=C/c2ccc(C)o2)CC1	-1	.	0	2	0	-9
CCCC(=O)NC(c1ccccc1Cl)c1ccc2cccnc2c1O (stereo unspecified)	14	87	71*	-10	.	.
CC(=O)C1=C(O)C(=O)N(c2ccc(Br)cn2)C1c1cccc([N+](=O)[O-])c1 (stereo unspecified)	-15	.	1	-1	.	.
COc1cccc(NC(=O)COC(=O)CCCC2=NS(=O)(=O)c3ccccc3N2)c1	-2	.	0	0	.	.
CC(C)CCCCCCCCCCCCC(=O)NCC(=O)NC1C(O)C(O)C(Nc2ncnc3nc[nH]c23)OC1C(O)CO (stereo unspecified)	8	85*	.	-15	.	.
COc1ccc2nc(C)cc(N/N=C/c3ccccc3)c2c1	9	66*	.	-5	.	.
COc1ccc(NC(=O)c2cc(-c3ccc(C)o3)nc3ccccc23)cc1OC	34*	-11	.	2	1	-4
O=C1CCCC(=O)N1c1ccc(Oc2ccc(Cl)cc2)cc1	-6	.	3	1	0	0
CCOC(=O)C1=C(COC(=O)CCc2ccccc2)NC(=O)NC1C (stereo unspecified)	-22	-5	.	0	.	.
Cc1cccn2cc(-c3ccccc3)nc12	-1	5	0	3	0	-6
COc1cc2c(-c3ccc4[nH]ccc4c3)c(-c3ccc(C#N)cc3)oc(=O)c2cc1OC	0	-4	.	-2	.	.
COc1cc(/C=N/Nc2nc(C)nc3c2cnn3-c2ccccc2)ccc1O	0	57*	1	-10	0	-20
C=CCOc1ccc(C(c2c(O)nc(SC)[nH]c2=O)c2c(O)nc(SC)[nH]c2=O)cc1	20	0	-1	-1	.	.
CC(=O)N1c2ccc(S(=O)(=O)NCC3CCC(C(=O)Nc4cccc(C)n4)CC3)cc2CC1C (stereo unspecified)	5	.	0	-4	.	.
COc1cc(C(=O)N/N=C(\c2ccccc2)c2ccccn2)cc(OC)c1OC	7	19	64*	-4	-1	3
CC1=C(C)/C(=N\OS(=O)(=O)c2ccccc2)C=CC1=O	62*	140	-44	-15	1	2
C=CCNC(=O)/C(C#N)=C/c1ccccc1OCc1ccc(C(=O)OC)cc1	22*	.	1	0	0	-14
O=C(c1sc2cccc(Cl)c2c1Cl)N1CCN(CCc2ccccn2)CC1	4	.	0	1	.	.
CCOC(=O)C1=C(C)c2ccccc2N(C(=O)OC)C1(C)C(=O)OCC (stereo unspecified)	30*	-8	.	4	.	.
COc1ccc(CNC(=O)C2(C)Cc3c(-c4ccc5c(c4)OCO5)ccnc3O2)cc1OC (stereo unspecified)	-1	-24	.	-2	.	.
CN(CCS(=O)(=O)c1ccc(Cl)cc1)Cc1cccnc1	2	0	116*	0	.	7
COc1cccc(NC(=O)Cc2ccccc2)c1	0	-17	1	0	0	-1
O=C(CSc1nnc(NC(=O)c2c(F)cccc2F)s1)NCc1ccccc1	6	.	0	2	.	.
SMILES	ABHD5-PLIN5 inh	TAG inh	HIF activator	GAA850 FXN act	Hsp70 activator	Rad51 HR inh
CCS(=O)(=O)c1ccc(-c2cccc(NC(=O)COc3ccccc3)c2)nn1	3	.	60*	-1	.	.
CC1CCN(C(=O)c2ccc3c(c2NCCO)C(=O)c2ccccc2C3=O)CC1	6	118*	-1	0	0	7
N#CCc1c(C#N)c(N)nc(N2CCOCC2)c1C#N	22*	-4	1	0	.	-5
COCCn1c(SCC(=O)NCc2ccc(F)cc2)nc2ccccc21	-10	.	0	-3	.	.
COC1C(CO)OC(n2c3c(Cl)cccc3c3c4c(c5c6cccc(Cl)c6[nH]c5c32)C(=O)NC4=O)C(O)C1O (stereo unspecified)	-7	72*	.	-8	.	.
Cc1nc(C(=O)Nc2ccc(Cl)cc2Cl)nn1-c1cc(OC(C)C)c(Cl)cc1Cl	-4	30	15*	-3	0	-2
CCCCOc1ccc(NC(=O)CSc2cccc3cccnc23)cc1	-6	12	0	-1	0	-3
Cc1cc(-c2csc(N)n2)c(C)n1Cc1ccco1	23*	9	-1	1	0	-6
